HSF-1 act = increases HSF-1 driven luciferase reporter signal. NIH3T3-HGL HSF-1 luciferase reporter, MG132, 8 h; 100% = twice DMSO control signal. 1.7% of 300,000 active. activation, % at 9 µM;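 active = mean replicate activation of at least 50% with a set share of replicates each reaching 50%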;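 also: 0% = median of the neutral control wells and 100% = twice that signal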
HSF1 inh = HSF1 inhibition; activity change, negative = inhibition, % at 7.5 µM (by protocol); NIH3T3-HGL HSE-luciferase, MG132-induced, luminescence 8 h; stronger effect = lower value; 0.77% of 300,000 active;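 active = more than half of replicate wells show activity change below -50%, luminescence cut by over half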;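 also: luciferase reports HSF-1 transcriptional activity via heat shock element; 0% = median of DMSO wells and -100% = zero luminescence signal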
Hsp70 activator = Hsp70 transcriptional activation, primary screen | activation, % at 10 µM | HeLa Hsp70 promoter luciferase reporter, luminescence; scaled: vehicle 0, proteasome-inhibitor control 100% | 0.04% of 200,000 active | AID 1203;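 active = activation above the mean across all tested compounds plus 3 SD, cutoff set per campaign, cut at about 5.5% in these data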;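 also: 100% = MG132 at 30 µM as the positive control and 0% = DMSO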
L major viab = Leishmania major promastigote growth inhibition; 9% of 200,000 active; AID 1063; Leishmania major promastigotes, resazurin fluorescence viability; inhibition, % at 10 µM; in the data active = inhibition above about 50%;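 also: promastigotes grown with compound for 44 hours at 28 °C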
T cruzi repl = blocks replication of Trypanosoma cruzi; inhibition, % (no concentration beside the values); AID 1885; 1.4% of 300,000 active; T. cruzi beta-gal in NIH3T3, luminescence, 90 h;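 active = mean inhibition across valid replicates above about 55%, limit read from the data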;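 also: signal also drops with host cell toxicity which is not excluded here; 0% = plate median of DMSO wells and 100% = zero luminescence signal; higher percent means less beta-gal luminescence so fewer parasites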
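System: NIH/3T3 fibroblasts plus reporter T. cruzi. Medium: DMEM plus 2% FBS. Probe or stimulus: 5000 reporter trypomastigotes per well. Compound: single 50 nL compound addition per well in DMSO. Incubation: co-culture of at least 90 h after 3 h attachment. Detection: GalScreen β-gal luminescence, detergent lysis, 60 min. Evaluation: parasite load inhibition, %.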
* marks the source's active call; other numbers are inactive results; · = not tested or not shown. Only a selection was taken, and hits are over-represented in it overall.

SMILES	HSF-1 act	HSF1 inh	Hsp70 activator	L major viab	T cruzi repl
Cc1nc(NC(=O)c2ccc(OCC(C)C)cc2)sc1Cc1ccc2c(c1)OCO2	-22.2	-14.1	-0.4	30.2	48.9
CCOc1ccc(NC(=O)CN(C)CC(=O)Nc2cc(Cl)ccc2C#N)cc1OCC	27.0	3.0	0.0	86.1*	-5.4
Cc1cccc(N(C(=O)c2ccco2)C(C(=O)NC2CCCC2)c2cccnc2)c1C (centres undefined)	-84.3	-78.9*	·	·	-11.3
Nc1cccn2c(-c3ccc(Cl)c(Cl)c3)cnc12	70.0*	22.8	0.2	64.7*	14.8
O=C(O[C@H]1[C@H](Oc2ccccc2COC(=O)C2(O)C=CCCC2=O)O[C@H](CO)[C@@H](O)[C@@H]1O)c1ccccc1 (some centres undefined)	-13.2	0.6	·	·	-38.6
CCOC(=O)c1cnc2ccc(OCC)cc2c1NCc1ccccc1OC	-17.2	-7.3	-0.1	97.2*	38.3
CC1CN(C(=S)NC2CCCC2)CC(C)O1 (centres undefined)	1.7	5.8	·	·	-14.5
CC(C)OP(=O)(OC(C)C)C1(O)C(=O)Nc2ccccc21 (centres undefined)	3.3	-5.8	-0.6	-4.5	-3.8
O=C(c1cc(Cl)ccc1[N+](=O)[O-])n1cnc2ccccc21	-41.0	-33.0	-0.2	55.4*	-19.6
CS(=O)(=O)CCC(C(=O)OCc1ccc(Cl)cc1)N1C(=O)c2ccccc2C1=O (centres undefined)	-8.7	-5.2	-0.4	-0.8	-8.3
CCOC(=O)N1CCC(n2c(SCC(=O)NCc3ccccc3)nc3ccccc3c2=O)CC1	2.4	-6.3	-0.2	81.0*	18.5
CSc1ccccc1OCc1cc(C(=O)N(C)Cc2ccc(C)o2)no1	57.2*	39.7	·	·	-0.8
C=CCNCC#CCOc1ccc(OC)cc1	-6.3	-7.4	0.1	98.9*	7.2
COc1ccc(C)c2sc(N(CCCN(C)C)C(=O)c3ccc(S(=O)(=O)N(C)C)cc3)nc12	9.0	-4.6	-0.1	73.5*	26.6
CC1=NNC(=O)c2ccccc2O1	3.3	-4.1	-0.2	-1.6	-8.6
Cc1cccc(Nc2ncnc3ccc(Br)cc23)c1	-18.5	-8.9	-0.5	55.8*	-17.7
CC1CCCN(c2ccc(/C=C(\C#N)c3nn(-c4ccccc4)c(N)c3C#N)cc2[N+](=O)[O-])C1 (centres undefined)	14.7	4.0	0.0	95.6*	51.4
COC(=O)C(C(=O)Nc1nc2ccccc2s1)C1CCCC1 (centres undefined)	2.4	-1.4	-0.1	-7.1	11.8
COc1ccccc1/C=C/C=C(\C#N)C(=O)NC(C)c1ccccc1 (centres undefined)	5.8	-3.8	·	·	-5.1
O=C(Nc1ccc(O)cc1)c1ccc(NC(=O)c2cccs2)cc1	64.7*	19.8	·	·	-18.8
COc1ccccc1OCCCCNC(C)(C)C	7.7	-7.7	0.1	5.5	-12.8
COc1ccccc1CNC(=O)c1ccc(NS(=O)(=O)c2cccs2)cc1	64.4*	15.2	·	·	-2.1
Cc1cc(OCCOCCN(C)C)ccc1Cl	-2.5	0.6	-0.5	89.0*	36.1
COc1cccc(C(C(=O)NC(C)(C)C)N(Cc2ccc(F)cc2)C(=O)CCC(=O)Nc2cc(C)on2)c1OC (centres undefined)	32.9	3.7	·	·	·
N#Cc1c2c(c(NCc3ccco3)n3c1nc1ccccc13)CCC2	·	·	-0.2	8.5	·
SMILES	HSF-1 act	HSF1 inh	Hsp70 activator	L major viab	T cruzi repl
COCCNCCOCCOc1ccc(Cl)c(C)c1	-8.5	-11.9	0.0	99.7*	36.9
Cc1nc(N)sc1C(=O)N/N=C/c1ccco1	19.4	10.9	0.3	-5.4	-5.2
CCCCCCCCCOC(=O)C[n+]1csc(CCO)c1C	-6.0	5.4	0.1	97.9*	5.3
COc1ccc(CNc2ccc3c(c2)ncn3-c2ccccc2OC)cc1	14.9	8.4	-0.4	100.3*	26.3
O=C(CSc1nnc(CNC(=O)c2c(F)cccc2F)o1)Nc1ccc2c(c1)OCCO2	3.5	1.3	·	·	0.0
CCCCN(C(=O)c1c(CC)noc1C)c1c(N)n(CCCC)c(=O)[nH]c1=O	10.8	-0.6	·	·	-5.5
COc1cc(Cl)ccc1OCc1cc(C(=O)N2C[C@@H]3CCC[C@H]2C3)no1	55.9*	31.6	·	·	6.8
Cc1cc(C(=O)Nc2ncn[nH]2)ccc1[N+](=O)[O-]	10.0	-4.8	-0.5	-2.3	-18.0
CCCSc1nnc(CNS(=O)(=O)c2ccc(C)cc2)n1C	-65.9	-61.1*	·	·	-1.3
NC(=O)c1ccc(NC(=O)CN2CCN(c3ccccc3)CC2)cc1	-0.3	-4.9	·	·	6.8
Cc1nc2ccccc2c(=O)n1-c1cccc(NC(=O)c2cccs2)c1	-11.5	-0.5	·	·	2.0
Cc1cccc2cc(C#N)c(SCC(=O)Nc3ccccc3N3CCOCC3)nc12	-13.0	-13.2	-0.4	2.9	-4.7
COCC(C)n1c(C)cc(C(=O)CSc2nnnn2-c2ccc(O)cc2)c1C (centres undefined)	-3.0	-11.6	-0.4	73.0*	2.1
Cc1cc(NC(=O)CSc2nccn2-c2cccc(Cl)c2)no1	5.0	-1.9	·	·	-2.4
Cc1cc(C(=O)COC(=O)c2ccc(N)c([N+](=O)[O-])c2)c(C)n1-c1ccc2c(c1)OCO2	·	·	-0.4	71.2*	28.0
Cc1ccc(CSC2=NCCN2S(=O)(=O)c2ccccc2)cc1	-25.0	-15.6	-0.4	99.5*	40.5
CC(C)(CN1CCCCC1)NS(=O)(=O)c1ccc(Cl)cc1	2.5	7.2	-0.5	90.1*	-6.2
COC(=O)C1CCN(C(=O)/C=C/c2ccccc2)CC1	23.3	17.3	-0.2	-9.8	-15.9
O=S(=O)(Nc1nc2ccccc2nc1Nc1ccc2c(c1)OCCO2)c1cccs1	-0.9	-5.0	-0.2	53.2*	4.5
COc1ccc(NC(=O)CSc2nc(N)c3cc4c(nc3n2)CCCC4)c(OC)c1	1.6	-5.4	-0.3	3.4	0.3
Cc1n[nH]c(C)c1S(=O)(=O)N(CC(=O)N1CCc2ccccc21)c1ccc(C(C)C)cc1	75.0*	62.1	-0.2	6.2	21.8
CCc1ccc(OCC(=O)N2c3ccccc3CCc3ccccc32)cc1	-13.2	-2.3	-0.2	20.8	15.9
CC(=O)Oc1ccc(-c2csc(Nc3ccc(S(N)(=O)=O)cc3)n2)cc1	12.2	7.0	0.0	54.6*	-13.9
Cc1c(CCO)sc[n+]1CC(=O)OCCC12CC3CC(CC(C3)C1)C2	36.4	-2.4	-0.3	-7.1	20.8
NNC(=O)c1cc2ccccc2cc1NS(=O)(=O)c1ccccc1	-18.2	-14.9	·	·	-14.7
CCc1ccc(-c2nc(CS(=O)CC(=O)NCc3ccc4c(c3)OCO4)c(C)o2)cc1 (centres undefined)	4.1	-2.6	·	·	-2.3
O=C(NCCCCc1ccccc1)c1cc([N+](=O)[O-])cc([N+](=O)[O-])c1	7.1	6.7	·	·	63.0*
Cc1ccc(S(=O)(=O)N2CCN(C3CC(=O)N(Cc4ccccc4)C3=O)CC2)cc1C (centres undefined)	-2.7	-1.2	-0.2	92.7*	7.6

From PubChem BioAssay
